The nature of assay [1]: Antiproliferative activity in Chinese hamster R2 cells deficient in RFC, PCFT, and FRalpha assessed as reduction in cell growth after 96 hrs by Cell-Titer Blue assay. The format is cell-based. The conditions noted are these: Cricetulus griseus, R2, 96 h. The procedure, abridged:
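CHO sublines were transfected lines kept with 1 mg/ml G418 (R2 is the transporter-null parent). Cells were exposed to 0–1000 nM drug for 96 h at 37 °C, 5% CO2, in folate-free RPMI with 10% dFBS and 25 nM leucovorin. CellTiter-Blue fluorescence read at ex 560/em 590 nm. IC50 is 50% loss of growth from dose–response curves, mean ± SE of 3–10 experiments.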

Assay [2] can be described thus: Binding affinity to human FRalpha/RFC/PCFT expressed in KB cells assessed as antiproliferative activity measured as reduction in cell growth after 96 hrs by Cell-Titer Blue assay. The format is cell-based. The procedure, abridged: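 RT16 cells were precultured 72 h in folate-free RPMI with 10% dFBS; KB cells were maintained in folate-free RPMI with 10% FBS. Drug at 0–1000 nM for 96 h at 37 °C, 5% CO2, with 2 nM leucovorin. Parallel wells had 200 nM folic acid to block FR uptake. CellTiter-Blue fluorescence (ex 560/em 590 nm). IC50 from dose–response, mean ± SE of 3–10 experiments.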

The subject of assay [3] is KB. Briefly: Antiproliferative activity against human KB cells at 0.1 to 10000 nM after 96 hrs in presence of 60 uM adenosine by Cell-Titer blue assay. Type of assay: functional, cell-based. In short, it runs like this: (§1)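 KB cells grown in folate-, nucleoside- and glycine-free RPMI 1640 with 10% dialyzed FBS, L-glutamine, antibiotics and 2 nM leucovorin across a drug concentration range. Protectants: thymidine 10 μM, glycine 130 μM, adenosine 60 μM or AICA 320 μM. Parallel incubations had no additions. Viable cells read by CellTiter-Blue fluorescence. At least triplicate experiments.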

In assay [4] the test system is KB. Put plainly: Antiproliferative activity against human KB cells at 0.1 to 10000 nM after 96 hrs in presence of 10 uM thymidine by Cell-Titer blue assay. Type of assay: functional, cell-based. The procedure, abridged:
as §1

In assay [5] the test system is KB. Put plainly: Antiproliferative activity against human KB cells at 0.1 to 10000 nM after 96 hrs in presence of 130 uM glycine by Cell-Titer blue assay. The format is functional, cell-based. In short, it runs like this:
as §1

Assay [6] deals with KB. Put plainly: Antiproliferative activity against human KB cells up to 1 uM after 96 hrs in presence of 320 uM AICA by Cell-Titer blue assay. Type of assay: functional, cell-based. The procedure, abridged:
as §1

For assay [7], the target named is T1, Trifunctional purine biosynthetic protein adenosine-3 (Homo sapiens) (UniProt P22102).
T1 sequence (whole entry): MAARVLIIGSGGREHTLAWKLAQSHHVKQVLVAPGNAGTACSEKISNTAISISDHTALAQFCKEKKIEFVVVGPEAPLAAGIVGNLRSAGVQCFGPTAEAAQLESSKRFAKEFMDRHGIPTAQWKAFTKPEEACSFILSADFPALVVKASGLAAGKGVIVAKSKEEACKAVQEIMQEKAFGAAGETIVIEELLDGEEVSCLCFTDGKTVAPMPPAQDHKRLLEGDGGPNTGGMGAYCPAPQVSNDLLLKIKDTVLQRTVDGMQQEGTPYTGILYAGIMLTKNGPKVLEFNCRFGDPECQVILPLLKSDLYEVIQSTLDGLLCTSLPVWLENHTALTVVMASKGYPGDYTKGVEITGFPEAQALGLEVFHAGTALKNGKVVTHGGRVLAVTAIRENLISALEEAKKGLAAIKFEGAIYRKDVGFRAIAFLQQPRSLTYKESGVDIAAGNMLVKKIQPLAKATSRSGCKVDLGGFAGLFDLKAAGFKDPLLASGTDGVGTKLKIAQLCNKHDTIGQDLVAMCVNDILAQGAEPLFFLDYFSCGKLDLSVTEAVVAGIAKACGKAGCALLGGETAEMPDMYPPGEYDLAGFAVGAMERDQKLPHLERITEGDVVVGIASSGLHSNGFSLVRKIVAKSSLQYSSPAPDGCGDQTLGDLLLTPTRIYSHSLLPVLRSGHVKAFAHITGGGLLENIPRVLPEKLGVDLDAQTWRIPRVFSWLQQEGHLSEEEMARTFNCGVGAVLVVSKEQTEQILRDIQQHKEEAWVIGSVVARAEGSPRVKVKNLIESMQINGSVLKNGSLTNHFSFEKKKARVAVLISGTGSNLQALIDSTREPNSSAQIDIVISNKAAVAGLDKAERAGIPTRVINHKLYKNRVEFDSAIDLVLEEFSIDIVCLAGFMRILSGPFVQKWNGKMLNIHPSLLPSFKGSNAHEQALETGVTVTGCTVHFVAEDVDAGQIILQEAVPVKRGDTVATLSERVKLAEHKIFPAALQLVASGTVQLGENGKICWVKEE
Put plainly: Inhibition of GAFTase in human KB cells assessed as inhibition of [14C(U)glycine incorporation into [14C]formyl GAR preincubated for 30 mins followed by [14C](U)glycine addition and measured after 16 hrs. The format is cell-based. The procedure, abridged: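 KB cells adhered 24 h, then were washed and given drug (concentration range; DMSO controls) for 1 h in folate- and glutamine-depleted medium with 2 nM leucovorin. Azaserine 4 µM final was added for 30 min, then L-glutamine 2 mM and [14C(U)]glycine (0.1 mCi/L) for 16 h. TCA extracts yielded pmol [14C]formyl GAR/mg protein. IC50 relative to untreated controls, triplicates.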

Activity calls are given as the source filed them. The calls are words filed in the database; no cut-off is given here.

What is called IC50 is the midpoint of a concentration-inhibition curve. Take `CN(Cc1cc2c(=O)[nH]c(N)nc2[nH]1)C(=O)c1cccc(C(=O)N[C@@H](CCC(=O)O)C(=O)O)c1`: the IC50 in assay [1] is greater than 1 µM; in assay [2], 0.00636 µM.
Consider `Nc1nc2[nH]c(CCCc3ccc(C(=O)N[C@@H](CCC(=O)O)C(=O)O)cc3)cc2c(=O)[nH]1`, for which the result in the assay with KB [3] and in the assay on KB [6] was inactive. Moreover, the outcome in the assay with KB [4] and in the assay on KB [5] was Active.
Take `CN(Cc1cc2c(=O)[nH]c(N)nc2[nH]1)S(=O)(=O)c1ccc(C(=O)N[C@@H](CCC(=O)O)C(=O)O)cc1`: the IC50 in assay [1] was greater than 1 µM; in assay [2], 0.669 µM.
For `CN(Cc1cc2c(=O)[nH]c(N)nc2[nH]1)C(=O)c1ccc(C(=O)N[C@@H](CCC(=O)O)C(=O)O)s1`, the IC50 was greater than 1 µM in assay [1] and 0.00423 µM in assay [2]. The outcome in the assay with KB [3] was inactive. Moreover, the outcome in the assay on KB [4] and in the assay on KB [5] was Active. Besides, the inhibition result in assay [7] is “Active”.
With `CN(Cc1cc2c(=O)[nH]c(N)nc2[nH]1)C(=O)c1csc(C(=O)N[C@@H](CCC(=O)O)C(=O)O)c1`, the IC50 in assay [1] and in assay [2] was greater than 1 µM in each case.
Consider `CN(Cc1cc2c(=O)[nH]c(N)nc2[nH]1)C(=O)c1ccc(C(=O)N[C@@H](CCC(=O)O)C(=O)O)cc1`, for which the IC50 in assay [1] is greater than 1 µM; in assay [2], 0.0014 µM. The result in the assay on KB [3] was inactive. In addition, the result with KB [4] and in the assay with KB [5] was Active. Further, the inhibition result in assay [7] is “Active”.
For `Nc1nc2[nH]c(CCCc3ccc(C(=O)N[C@@H](CCC(=O)O)C(=O)O)s3)cc2c(=O)[nH]1`, the result with KB [3] and with KB [6] was inactive. Moreover, the outcome in the assay with KB [4] and in the assay with KB [5] was Active.
Consider `CN(Cc1cc2c(=O)[nH]c(N)nc2[nH]1)C(=O)c1cc(C(=O)N[C@@H](CCC(=O)O)C(=O)O)cs1`, for which the half-inhibitory concentration (IC50) in assay [1] was greater than 1 µM; in assay [2], 0.0698 µM.

Values taken from ChEMBL document CHEMBL4406895, “Discovery of amide-bridged pyrrolo[2,3-d]pyrimidines as tumor targeted classical antifolates with selective uptake by folate receptor α and inhibition of de novo purine nucleotide biosynthesis” (Bioorg Med Chem, 2019).
